Assay results published in publication PMC2731475 (Journal of the American Chemical Society, 2009).
Like-named read-outs stand apart in the source and are kept apart here. Each block holds one molecule with its values, some of them ahead of it.

What was measured:
[1] = target: DNA1; test: Fluorescence binding assay, DNA1; conditions: for Kd: DNA1, DNA hairpin with 5′AATT/3′TTAA
Summary of the method: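 The DNA hairpin was titrated into 1 μM test compound in 8 mM sodium phosphate pH 7.0, 185 mM NaCl, 1 mM EDTA. After 5 min incubation, fluorescence was read at ex 360/40 and em 460/40. Fraction bound/[nucleic acid] was plotted against fraction bound to obtain binding constants.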

[2] = system: 5′CUG/3′GUC; conditions: studies on 5′UTR of thymidylate synthetase mRNA; cited from earlier work
[3] = system: mice; conditions: cited from earlier work
[4] = system: RNA11-MBNL1 complex; test: MBNL1-RNA11; assay type: biochemical
[5] = target: RNA9; test: Fluorescence binding assay, RNA9
Summary of the method: (§1)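 RNA hairpins were annealed in 8 mM sodium phosphate pH 7.0, 185 mM NaCl, 1 mM EDTA at 60 °C for 1 min and slowly cooled. They were titrated into 1 μM test compound in the same buffer and read after 5 min as fluorescence (ex 360/40, em 460/40). Plots were fraction bound/[RNA] versus fraction bound, fitted to a large-ligand lattice-binding equation giving the microscopic dissociation constant.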

[6] = system: RNA3; test: Fluorescence binding assay, RNA3
Summary of the method: as §1

[7] = target: RNA1; test: Fluorescence binding assay, RNA1
Summary of the method: as §1

[8] = target: RNA5; test: Fluorescence binding assay, RNA5
Summary of the method: as §1

[9] = target: RNA2; test: Fluorescence binding assay, RNA2; conditions: RNA2, single 5′CUG/3′GUC (DM1) motif
Summary of the method: as §1

[10] = target: RNA10; test: Fluorescence binding assay, RNA10
[11] = target: herring sperm DNA; test: Fluorescence binding assay, herring sperm DNA
Summary of the method: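 Herring sperm DNA was annealed at 90 °C for 3 min in 8 mM sodium phosphate pH 7.0, 185 mM NaCl, 1 mM EDTA and slowly cooled. It was titrated into 1 μM test compound, and fluorescence (ex 360/40, em 460/40) was read after 5 min. Fraction bound/[DNA] versus fraction bound was fitted to a straight line for Kd.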

[12] = target: RNA7; test: Fluorescence binding assay, RNA7
Summary of the method: as §1

[13] = system: r(CUG)109; test: Fluorescence binding assay, r
Summary of the method: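 r(CUG)109, transcribed from BamHI-linearised plasmid and gel-purified, was annealed at 60 °C for 1 min in pH 7.0 phosphate/185 mM NaCl/EDTA buffer. It was titrated into test compound (1 μM; 5 μM for one monomeric ligand) and fluorescence read after 5 min. Data were fitted to a lattice-binding equation with N repeat units. Selectivity = Kd(herring sperm DNA)/Kd(r(CUG)109).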

[14] = target: RNA8; test: Fluorescence binding assay, RNA8
Summary of the method: as §1

[15] = system: RNA12-MBNL1 complex; test: MBNL1-RNA12; assay type: biochemical
[16] = target: RNA6; test: Fluorescence binding assay, RNA6
Summary of the method: as §1

[17] = target: r(CUG)109-MBNL1 complex; test: r; assay type: biochemical
[18] = target: RNA4; test: Fluorescence binding assay, RNA4
Summary of the method: as §1

[19] = system: RNAs containing a 1×1 nucleotide CC internal loop; conditions: cited from earlier work
[20] = target: RNA13; conditions: MBNL1 binding to RNA13, gel retardation; cited from earlier work
[21] = system: RNA16; test: Binding of MBNL1 to RNA16; conditions: MBNL1, RNA16 versus RNA11
[22] = system: RNA14; test: Binding of MBNL1 to RNA14
[23] = target: RNA12; conditions: MBNL1 binding to RNA12, gel retardation; cited from earlier work
[24] = target: r(CUG)109; conditions: MBNL1 binding to r(CUG)109; cited from earlier work
[25] = system: RNA12; test: Binding of MBNL1 to RNA12; conditions: MBNL1, RNA12 versus RNA11
[26] = system: RNA13; test: Binding of MBNL1 to RNA13; conditions: MBNL1, RNA13 versus RNA11
[27] = system: RNA17; test: Binding of MBNL1 to RNA17
[28] = target: RNA11; conditions: MBNL1 binding to RNA11, gel retardation; cited from earlier work
[29] = target: RNA14; conditions: MBNL1 binding to RNA14, gel retardation; cited from earlier work
[30] = target: RNA15; conditions: MBNL1 binding to RNA15, gel retardation; cited from earlier work
[31] = target: RNA16; conditions: MBNL1 binding to RNA16, gel retardation; cited from earlier work

Molecule: CN1CCN(c2ccc3[nH]c(-c4ccc5[nH]c(-c6ccc(O)cc6)nc5c4)nc3c2)CC1 [Compound 1, Hoechst 33258]
Kd [1]: 0.28 µM | affinity for 5′CUG/3′GUC [2]: nanomolar affinity | tolerability and toxicity in mice [3]: well tolerated by and non-toxic to mice

IC50 ([4]; RNA 11, Condition A: 7.5 pmoles of MBNL1 per well): 30.2 ± 6.8 µM | IC50 ([4]; RNA 11, Condition B: 2.0 pmoles of MBNL1 per well): 38.1 ± 6.9 µM | Kd ([5]; RNA9, 1×1 AA loop (SCA3 motif)): 0.45 ± 0.1 µM | Specificity to RNA2 ([5]; RNA9 versus RNA2): 3.5 | binds RNA2 more tightly than RNA3 ([6]; 5′CUG/3′GUC (RNA2) versus 5′CUC/3′GUG (RNA3)): > 8 fold | Kd ([6]; RNA3, 5′CUC/3′GUG): 1.05 ± 0.212 µM | Specificity to RNA2 ([6]; RNA3 versus RNA2): 8.0 | Kd ([7]; RNA1, fully paired hairpin cassette): 1.7 ± 0.07 µM | Specificity to RNA2 ([7]; RNA1 versus RNA2): 13.1 | binds RNA2 more tightly than RNA1 ([7]; RNA2 over RNA1): 13 fold | Kd ([8]; RNA5, 1×1 UU loop with GU closing pairs): 0.81 ± 0.15 µM | Specificity to RNA2 ([8]; RNA5 versus RNA2): 6.2 | weaker binding than to RNA2 ([8]; loop GC pairs (RNA2) changed to GU (RNA5)): ~6 fold | Kd [9]: 0.13 ± 0.025 µM | Kd ([10]; RNA10, 1×1 AA loop): 0.82 ± 0.16 µM | Specificity to RNA2 ([10]; RNA10 versus RNA2): 6.3 | Kd [1]: 0.25 ± 0.063 µM | Specificity to RNA2 ([1]; DNA1 versus RNA2): 1.9 | specific for RNA2 over DNA1 ([1]; RNA2 over DNA1): ~2 fold | Kd [11]: 0.11 ± 0.019 µM | Specificity to RNA2 ([12]; RNA7 versus RNA2): ∼7.7 | specificity for r(CUG)109 versus herring sperm DNA [13]: 0.7 fold | Selectivity for r(CUG)109 over herring sperm DNA ([13]; Kd herring sperm DNA divided by Kd r(CUG)109): 0.73 | Kd ([13]; r(CUG)109 hairpin, 54 DM1 motifs): 0.15 ± 0.025 µM | Kd ([14]; RNA8): 0.52 ± 0.018 µM | Specificity to RNA2 ([14]; RNA8 versus RNA2): 4.0 | IC50 ([15]; RNA 12, Condition A: 7.5 pmoles of MBNL1 per well): 48.4 ± 9.9 µM | IC50 ([15]; RNA 12, Condition B: 2.0 pmoles of MBNL1 per well): 21.1 ± 0.5 µM | Specificity to RNA2 ([16]; RNA6 versus RNA2): 2.2 | IC50 ([17]; 0.65 pmoles r(CUG)109 immobilized, 3.7 μM bulk yeast tRNA, 32 pmoles MBNL1): 110 ± 20 µM | inhibition of the MBNL1-r(CUG)109 interaction ([17]; in the presence of bulk yeast tRNA): ≥ 95% | Kd ([18]; RNA4, 1×1 UU loop with AU closing pairs): 0.37 ± 0.107 µM | Specificity to RNA2 ([18]; RNA4 versus RNA2): 2.8 | weaker binding than to RNA2 ([18]; loop GC pairs (RNA2) changed to AU (RNA4)): Approximately 3 fold
Molecule: CN1CCN(c2ccc3nc(-c4ccc5nc(-c6cccc(OCCCC(=O)NCCCN=[N+]=[N-])c6)[nH]c5c4)[nH]c3c2)CC1 [Compound 2, meta-(N-(3-azidopropyl)-4-oxybutanamide)-Hoechst]
Kd ([12]; RNA7, 1×1 CC loop): ~1 µM | Kd ([16]; RNA6, 1×1 CC loop): 0.29 ± 0.05 µM

Molecule: N=C(N)c1ccc(-c2cc3ccc(C(=N)N)cc3[nH]2)cc1 [DAPI, 2-(4-amidinophenyl)-1H-indole-6-carboxamidine]
affinity for RNAs containing a 1×1 nucleotide CC internal loop [19]: nanomolar affinities

Molecule: Cn1cc(NC(=O)c2cc(NC(=O)c3cc(NC=O)cn3C)cn2C)cc1C(=O)NCCC(=N)N [distamycin]
affinity for RNAs containing a 1×1 nucleotide CC internal loop [19]: nanomolar affinities

Specificity to DM1 RNA11 [21]: 3.7 | higher affinity than the DM1-MBNL1 complex ([22]; MBNL1, DM2 RNA14): 2 fold | Specificity to DM1 RNA11 ([22]; MBNL1, RNA14 versus RNA11): 0.5 | Specificity to DM1 RNA11 [25]: 2.5 | weaker than the DM1-MBNL1 complex [25]: 2.5 fold | Specificity to DM1 RNA11 [26]: 0.8 | Specificity to DM1 RNA11 ([27]; MBNL1, RNA17 versus RNA11): >4 | Kd ([27]; MBNL1 binding to fully paired RNA17): > 1 µM
B1: MBNL1: Muscleblind-like 1 protein, alternative splicing regulator that binds expanded rCUG repeats (protein, UniProt Q9NR56 1-388, looked up)
Muscleblind-like protein 1: MAVSVTPIRDTKWLTLEVCREFQRGTCSRPDTECKFAHPSKSCQVENGRVIACFDSLKGRCSRENCKYLHPPPHLKTQLEINGRNNLIQQKNMAMLAQQMQLANAMMPGAPLQPVPMFSVAPSLATNASAAAFNPYLGPVSPSLVPAEILPTAPMLVTGNPGVPVPAAAAAAAQKLMRTDRLEVCREYQRGNCNRGENDCRFAHPADSTMIDTNDNTVTVCMDYIKGRCSREKCKYFHPPAHLQAKIKAAQYQVNQAAAAQAAATAAAMTQSAVKSLKRPLEATFDLGIPQAVLPPLPKRPALEKTNGATAVFNTGIFQYQQALANMQLQQHTAFLPPVPMVHGATPATVSAATTSATSVPFAATATANQIPIISAEHLTSHKYVTQM
Kd [20]: 0.2 ± 0.03 µM | Kd [23]: 0.63 ± 0.07 µM | Kd [24]: 0.3 ± 0.093 µM | Kd [28]: 0.25 ± 0.01 µM | Kd [29]: 0.12 ± 0.04 µM | Kd [30]: > 2.5 µM | Kd [31]: 0.92 ± 0.15 µM
